The source made the active and inactive calls. The calls are words filed in the database; no cut-off is given here.
What was measured:
[1] = Photophysical property of the compound assessed as fluorescence quantum yield; format: physicochemical
AD293 [2] = assay: Cytotoxicity against human AD293 cells assessed as cell viability at 0.1 to 10 uM incubated for 24 hrs by MTT assay; format: toxicity, cell-based; conditions: ad293, 24 h, dose 0.1-10 µM
Summary of the method: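 AD293 cells seeded at 4 × 10^4 cells/well in DMEM with 10% FBS. Next day, compound (100 nM, 1 μM, 10 μM) or vehicle added in serum-free DMEM for 24 h, no irradiation. MTT (5 mg/mL reagent) added for 3 h at 37 °C, formazan dissolved in DMSO, absorbance read at 590 nm. Triplicate wells, four independent experiments.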

[3] = Photosensitizing ability of the compound assessed as singlet oxygen quantum yield under 600nm monochromatic light irradiation by DPBF based assay relative to control; format: functional
Summary of the method: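 Singlet oxygen generation followed by the decrease in DPBF absorbance under irradiation. DPBF (20–25 μm) used at 5–10-fold excess over compound (2.5–5 μm).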

[4] = Thermal stability of compound in DMSO-d6 at 37.5 degree C measured before 24 hrs by 1H NMR spectroscopy analysis; format: physicochemical
Summary of the method: (§1)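 Compound in DMSO-d6 followed by 1H NMR. Degradation taken from the intensity of three signals (one resiquimod, one BODIPY, and the linkage NH), each relative to the DMSO-d6 internal standard, and the three averaged.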

[5] = Thermal stability of compound in DMSO-d6 at 37.5 degree C measured after 1 day by 1H NMR spectroscopy analysis relative to control; format: physicochemical; conditions: 24 h; summary of the method: as §1
[6] = Thermal stability of compound in DMSO-d6 at 37.5 degree C measured after 2 days by 1H NMR spectroscopy analysis relative to control; format: physicochemical; conditions: 48 h; time 2 day; summary of the method: as §1
[7] = Thermal stability of compound in DMSO-d6 at 37.5 degree C measured after 3 days by 1H NMR spectroscopy analysis relative to control; format: physicochemical; conditions: 72 h; time 3 day; summary of the method: as §1
[8] = Photorelease activity of the compound in DMSO-d6 measured after 10 hrs under 660nm 400mW LED light by 1H NMR spectroscopy analysis relative to control; format: ADME
[9] = Photorelease activity of the compound in aqueous solution at 30 uM measured upto 200 mins under dark condition by 1H NMR spectroscopy analysis; format: ADME; conditions: buffer, 3.333 h
[10] = Photorelease activity of the compound in aqueous solution at 30 uM measured upto 200 mins under 660nm 400mW LED light by UV-vis spectroscopy analysis; conditions: buffer, 3.333 h
[11] = Photorelease activity of the compound in CH3CN assessed as retention time under 532nm laser light by HPLC analysis; format: physicochemical
AD293 [12] = assay: Effect on morphological changes in human AD293 cells at 10 uM; format: functional, cell-based
Summary of the method: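 AD293 cells treated with 10 μM compound, followed by LED irradiation or kept unirradiated, then morphology examined by microscopy.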

AD293 [13] = assay: Effect on morphological changes in human AD293 cells stable expressing TLR7 at 10 uM pretreated with N-Acetylcysteine for 30 mins followed by compound addition and measured after 30 mins under LED light irradiation at 650 nm by microscopic analysis; format: functional, cell-based
Summary of the method: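 TLR7-stable AD293 cells seeded at 20,000/well. After 24 h, medium switched to Opti-MEM. 1 h later, 10 mM N-acetyl-cysteine added. 30 min after that, cells given 10 μM compound and exposed to 650 nm LED for 30 min, or shielded from light as control. Cells observed by microscope 24 h after drug treatment.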

[14] = target: T1, Toll-like receptor 7 (Homo sapiens) (UniProt Q9NYK1); assay: Activation of TLR7 in human AD293 cells assessed as IkappaB-alpha degradation at 10 uM preincubated with NAC followed by compound addition and measured after 30 mins under 650nm red light irradiation by Western blot analysis; format: cell-based; conditions: filed as activator
T1 sequence (whole entry): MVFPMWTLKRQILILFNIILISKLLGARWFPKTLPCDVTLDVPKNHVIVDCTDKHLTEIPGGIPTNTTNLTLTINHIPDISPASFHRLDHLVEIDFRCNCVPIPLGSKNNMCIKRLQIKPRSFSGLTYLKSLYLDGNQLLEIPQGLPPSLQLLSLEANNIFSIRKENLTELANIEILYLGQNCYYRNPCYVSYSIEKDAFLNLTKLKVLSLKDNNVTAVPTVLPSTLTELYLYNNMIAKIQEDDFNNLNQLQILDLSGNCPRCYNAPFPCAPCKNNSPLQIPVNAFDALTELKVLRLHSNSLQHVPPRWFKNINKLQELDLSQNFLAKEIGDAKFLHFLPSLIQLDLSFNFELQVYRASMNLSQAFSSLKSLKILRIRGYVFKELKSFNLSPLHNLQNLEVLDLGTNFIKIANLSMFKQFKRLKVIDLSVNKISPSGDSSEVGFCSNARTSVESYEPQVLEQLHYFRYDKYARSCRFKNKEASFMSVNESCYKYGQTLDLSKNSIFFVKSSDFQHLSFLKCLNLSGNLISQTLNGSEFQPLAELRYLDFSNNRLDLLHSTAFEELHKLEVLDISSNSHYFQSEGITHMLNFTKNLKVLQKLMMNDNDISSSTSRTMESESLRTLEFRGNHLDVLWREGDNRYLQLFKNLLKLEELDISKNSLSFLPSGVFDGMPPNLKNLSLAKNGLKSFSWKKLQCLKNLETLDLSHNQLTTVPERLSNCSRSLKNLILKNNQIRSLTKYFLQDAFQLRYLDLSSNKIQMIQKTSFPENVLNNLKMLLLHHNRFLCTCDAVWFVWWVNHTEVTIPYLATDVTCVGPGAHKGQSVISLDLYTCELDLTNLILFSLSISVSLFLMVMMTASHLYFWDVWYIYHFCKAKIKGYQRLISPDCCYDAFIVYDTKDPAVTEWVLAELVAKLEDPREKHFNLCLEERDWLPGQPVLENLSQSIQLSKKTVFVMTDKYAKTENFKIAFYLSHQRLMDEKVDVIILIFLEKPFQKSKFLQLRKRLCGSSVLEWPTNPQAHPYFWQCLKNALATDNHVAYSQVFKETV
Summary of the method: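 Stable TLR7-expressing AD293 line made by TLR7 plasmid transfection and hygromycin B selection (250 μg/mL, 10 days). Cells pretreated with N-acetyl-cysteine, then given 10 μM compound, with or without 30 min 650 nm red-light irradiation. Lysates run on 10% SDS-PAGE and blotted to PVDF. Total IκB probed (1:1000) with GAPDH loading control, ECL detection. Means of three experiments.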

[15] = Dark toxicity in human A549 cells assessed as cell viability at 10 uM under dark condition and measured after 72 hrs by CCK-8 method relative to control; format: cell-based; conditions: read-out: Activity
Summary of the method: (§2)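 A549, HaCaT and HeLa cells seeded at 2 × 10^3 cells/well in phenol red-free DMEM with 10% FBS. After 24 h, medium replaced with 1% DMSO containing 10 μM compound. After 90 min, one plate kept dark and one exposed to 530 or 650 nm LED (30 mW) for 15 min. Plates incubated 72 h, then CCK-8 read at 450 nm. Viability taken relative to dark control. Triplicates (HaCaT six).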

[16] = Phototoxicity in human A549 cells assessed as cell viability at 10 uM under 530 ot 650nm 30 mW LED light irradiation and measured after 72 hrs by CCK-8 method relative to control; format: functional; conditions: A549, light or radiation study, read-out: Activity; summary of the method: as §2
[17] = Dark toxicity in human HaCaT cells assessed as cell viability at 10 uM under dark condition and measured after 72 hrs by CCK-8 method relative to control; format: cell-based; conditions: read-out: Activity; summary of the method: as §2
[18] = Dark toxicity in human HeLa cells assessed as cell viability at 10 uM under dark condition and measured after 72 hrs by CCK-8 method relative to control; format: cell-based; conditions: read-out: Activity; summary of the method: as §2
[19] = Phototoxicity in human HaCaT cells assessed as cell viability at 10 uM under 530 ot 650nm 30 mW LED light irradiation and measured after 72 hrs by CCK-8 method relative to control; format: functional; conditions: light or radiation study, read-out: Activity; summary of the method: as §2
[20] = Phototoxicity in human HeLa cells assessed as cell viability at 10 uM under 530 ot 650nm 30 mW LED light irradiation and measured after 72 hrs by CCK-8 method relative to control; format: functional; conditions: light or radiation study, read-out: Activity; summary of the method: as §2
[21] = Photorelease activity of the compound in DMSO-d6 measured after 1 hr under 532nm YAG laser radiation by 1H NMR spectroscopy analysis relative to control; format: ADME
[22] = Photorelease activity of the compound in aqueous medium assessed as reduction in lamda maximum at 30 uM measured after 1 hr under 525 nm LED light radiation by UV-vis spectroscopy analysis; format: ADME; conditions: buffer
[23] = Photorelease activity of the compound in aqueous medium at 30 uM measured after 1 hr under dark condition by UV-vis spectroscopy analysis; format: ADME; conditions: buffer
[24] = Photorelease activity of the compound in CH3CN at 532nm laser light measured upto 60 mins under air condition by HPLC analysis relative to control; format: ADME; design: dose or concentration left out as unconfirmed; conditions: 1 h
[25] = Photorelease activity of the compound in CH3CN at 532nm laser light measured upto 60 mins under argon condition by HPLC analysis relative to control; format: ADME; design: dose or concentration left out as unconfirmed; conditions: 1 h
[26] = Drug uptake in human A549 cells assessed as increase in intracellular fluorescence at 1 uM measured after 40 mins by confocal microscopic analysis; format: ADME, cell-based; conditions: a549, 40 min
Summary of the method: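 A549 cells treated with 1 μM compound. Intracellular fluorescence imaged by confocal microscopy (640 nm laser excitation, 650–750 nm band-pass) at 0 and 40 min after treatment.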

[27] = Drug uptake in human AD293 cells assessed as increase in red fluorescence at 10 uM measured after 40 mins by fluorescence imaging based analysis; format: ADME, cell-based; conditions: ad293, 40 min
RAW264.7 [28] = assay: Effect on iNOS mRNA expression in mouse RAW264.7 cells at 100 nM preincubated with NAC followed by compound addition and measured after 30 mins under 650nm LED light irradiation by real-time PCR analysis; format: functional, cell-based
Summary of the method: (§3)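 RAW264.7 cells seeded at 0.3 million per 35 mm dish. Next day, pretreated with 10 mM N-acetyl-cysteine for 30 min, then given 100 nM compound and 650 nm LED light for 30 min. Total RNA taken 24 h later and reverse transcribed with random primers. SYBR real-time PCR run for 40 cycles (95/60/72 °C). Quantities calculated by the Ct method. Results given as fold change, means ± SD.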

RAW264.7 [29] = assay: Effect on TNF-alpha mRNA expression in mouse RAW264.7 cells at 100 nM preincubated with NAC followed by compound addition and measured after 30 mins under 650nm LED light irradiation by real-time PCR analysis; format: functional, cell-based; summary of the method: as §3
[30] = Induction of superoxide anion radical assessed as DMPO-O2 radical adduct formation under dark condition measured after 10 mins by ESR spectra analysis; format: functional
Summary of the method: (§4)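 ESR spectra recorded with DMPO as spin trap to detect superoxide and/or hydroxyl radical adducts, before and after 10 min irradiation of compound.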

[31] = Induction of superoxide anion radical assessed as DMPO-O2 radical adduct formation under light irradiation measured after 10 mins by ESR spectra analysis; format: functional; summary of the method: as §4
[32] = Induction of hydroxyl radical assessed as DMPO-OH radical adduct formation under dark condition measured after 10 mins by ESR spectra analysis; format: functional; summary of the method: as §4
[33] = Induction of hydroxyl radical assessed as DMPO-OH radical adduct formation under light irradiation measured after 10 mins by ESR spectra analysis; format: functional; summary of the method: as §4

Structure (SMILES)	Activity [1]	Activity (AD293 [2])	Activity [3] [%]	Activity [4]	Activity [5] [%]	Activity [6] [%]	Activity [7] [%]	Retention_time [11] [min]	Activity (AD293 [12])	Activity (AD293 [13])	Activity [14]	viability at 72 h, 10 µM [15] [%]	viability at 72 h, 10 µM [17] [%]	viability at 72 h, 10 µM [18] [%]	other results
CCOCc1nc2c(NC(=O)OCC3=C4C(C)=CC(/C=C/c5ccc(OCCOCCOCCOC)cc5)=[N+]4[B-](F)(F)n4c(/C=C/c5ccc(OCCOCCOCCOC)cc5)cc(C)c43)nc3ccccc3c2n1CC(C)(C)O	0.482	Non-toxic	0.33	Not_active	7	11	15	–	–	–	–	–	–	–	Activity [8]: ~ 90%; Activity [9]: Not_active; Activity [10]: Active
CC1=CC(C)=[N+]2C1=C(CO)c1c(C)cc(C)n1[B-]2(F)F	0.835	Toxic	7	–	–	–	–	4.15	–	–	–	–	–	–	–
CCOCc1nc2c(N)nc3ccccc3c2n1CC(C)(C)O [RESIQUIMOD]	–	–	–	–	–	–	–	–	inactive	inactive	Active	19	32	4	viability at 10 µM [16]: 21%
CCOCc1nc2c(NC(=O)OCC3=C4C(C)=CC(C)=[N+]4[B-](F)(F)n4c(C)cc(C)c43)nc3ccccc3c2n1CC(C)(C)O	0.809	Toxic	3.2	Not_active	12	22	31	6.8	–	–	Active	19	6	2	viability at 10 µM [19]: 88%; viability at 10 µM [20]: 54%; Activity [21]: 100%; Activity [22]: Active; Activity [23]: Not_active; Activity [24]: ~ 68%; Activity [25]: ~ 77%
COCCOCCOCCOc1ccc(/C=C/C2=[N+]3C(=C(CO)c4c(C)cc(/C=C/c5ccc(OCCOCCOCCOC)cc5)n4[B-]3(C)C)C(C)=C2)cc1	–	Non-toxic	2.2	–	–	–	–	–	inactive	Active; Showed Greater Effect Than Compound 3C	–	–	–	–	Drug uptake [26]: Active; Drug uptake [27]: Active; Activity (RAW264.7 [28]): inactive; Activity (RAW264.7 [29]): inactive; Activity [30]: inactive; Activity [31]: inactive; Activity [32]: inactive; Activity [33]: inactive
COCCOCCOCCOc1ccc(/C=C/C2=[N+]3C(=C(CO)c4c(C)cc(/C=C/c5ccc(OCCOCCOCCOC)cc5)n4[B-]3(F)F)C(C)=C2)cc1	0.554	Non-toxic	0.37	–	–	–	–	–	–	–	–	–	–	–	–
